# Results of several laboratories.
# Lines come from different studies, so protocols differ.
# Target: Death-associated protein kinase 1 (DAPK1, Homo sapiens, UniProt P53355)
SMILES,assay,setting,remaining binding
CCN1CCN(Cc2ccc(C(=O)Nc3ccc(C)c(Oc4ccc5c(c4)CC(=O)N5)c3)cc2C(F)(F)F)CC1,"binding, competition with immobilised ligand",1 µM,100%
O=C(NCCCN1CCOCC1)c1ccc(Nc2nccc(-c3cc4ccccc4s3)n2)cc1,"binding, competition with immobilised ligand",1 µM,18%
CN(c1nccc(-c2cnn3ncccc23)n1)C1CC1,binding,1 µM,100%
CNC(=O)[C@@H]1CC[C@@H](n2c(-c3ccc4cnccc4c3)nc3ccc(C(=O)NCc4cccc(C(N)=O)c4)cc32)C1,"binding, competition with immobilised ligand",1 µM,100%
C[C@@H](c1ccc(-n2cnc3c(N)ncnc32)cc1)N1CCc2nn(C)c(Cc3ccccc3)c2C1=O,"binding, competition with immobilised ligand",0.1 µM,95%
O=C(NCCCN1CCOCC1)c1ccc(Nc2ncc(Cl)c(-c3ccc(Cl)s3)n2)cc1,"binding, competition with immobilised ligand",1 µM,22%
CNCc1ccccc1-c1csc([C@H](C)Nc2nc(C)nc3cc(OC)c(OC)cc23)c1,"cell-free assay, competition with immobilised ligand",1 µM,100%
N[C@@H]1CCN(c2nccc(-c3cnn4ncccc34)n2)C1,binding,1 µM,97%
NS(=O)(=O)c1cc(NC(=O)C2(c3ccccc3Cl)CC2)ccc1Oc1cccc(Cl)c1,"cell-free assay, competition with immobilised ligand",1 µM,98%
COc1cnc(Nc2cccc(S(N)(=O)=O)c2)nc1N1CCN(c2ccccc2)C(=O)C1,"binding, competition with immobilised ligand",1 µM,95%
CN(CCCC(F)(F)F)c1nccc(-c2cnn3ncccc23)n1,binding,1 µM,100%
COc1cc(-c2cn(C3CCc4c(F)cccc4N(CC(F)(F)F)C3=O)nn2)ccc1-n1cnc(C)c1 (centres unmarked),"cell-free assay, competition with immobilised ligand",1 µM,99%
c1cncc(-c2cccc(Nc3nccc(NC4CCCCC4)n3)c2)c1,"binding, competition with immobilised ligand",10 µM,90%
C[C@@H]1CCN(c2nccc(-c3cnn4ncccc34)n2)C1,binding,1 µM,79%
C[C@H](c1ccc(F)cc1)N(Cc1cccc(C(=O)O)c1)C(=O)c1cnc2ccccc2c1,"cell-free assay, competition with immobilised ligand",1 µM,97%
Cc1cnc(Nc2ccc(C(=O)N3CCC(N4CCCC4)CC3)cc2)nc1-c1cc2ccccc2s1,"binding, competition with immobilised ligand",1 µM,16%
O=C1CCc2cc(Nc3cc(OC4CCOCC4)c([N+](=O)[O-])cc3Cl)ccc2N1,"cell-free assay, competition with immobilised ligand",1 µM,90%
O=C(NCC1CCOCC1)c1n[nH]cc1NC(=O)c1c(F)cccc1F,"binding, competition with immobilised ligand",1 µM,96%
Cc1cnn2ncc(-c3ccnc(N(C)C)n3)c2c1,binding,1 µM,74%
CCCOc1ccc([C@H]2[C@H](C(=O)O)[C@@H](c3ccc4c(c3)OCO4)CN2CC(=O)Nc2c(CC)cccc2CC)cc1,"cell-free assay, competition with immobilised ligand",1 µM,90%
